Calls of active or inactive are those of the source.
Legend:
Rattus norvegicus [1] = assay: Anticonvulsant activity in Sprague-Dawley rat assessed as protection against 150 mA current-induced seizure at 30 mg/kg, po measured after 2 hrs by maximal electroshock seizure test; format: functional, organism-based
Outline: (§1)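 Rats received 30 mg/kg orally and were given maximal electroshock at 0.25, 0.5, 1, 2, 4 and 6 h. Read-out is the number of rats protected out of four.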

Mus musculus [2] = assay: Anticonvulsant activity in CD1 mouse assessed as protection against 50 mA current-induced seizure at 300 mg/kg, ip and measured after 0.5 hrs by maximal electroshock seizure test; format: functional, organism-based
Outline: (§2)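 Mice were screened after intraperitoneal doses of 30, 100 and 300 mg/kg in the maximal electroshock and subcutaneous pentylenetetrazole tests, examined at 0.5 and 4 h. The value recorded is the minimum dose showing activity. No activity up to 300 mg/kg is scored as absent.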

Mus musculus [3] = assay: Anticonvulsant activity in ip dosed CD1 mouse assessed as protection against 50 mA current-induced seizure and measured after 4 hrs by maximal electroshock seizure test; format: functional; settings: read-out: MED; outline: as §2
[4] = Neurotoxicity in CD1 mouse at 300 mg/kg, ip and measured after 0.5 hrs by rotarod test; format: toxicity, organism-based; settings: in vivo
Outline: (§3)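 Mice dosed intraperitoneally at 30, 100 and 300 mg/kg, then tested on the rotarod at 0.5 h and 4 h. The value recorded is the minimum dose at which neurotoxicity appeared. A dash means no neurotoxicity at the top dose of 300 mg/kg.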

Rattus norvegicus [5] = assay: Anticonvulsant activity in Sprague-Dawley rat assessed as protection against 150 mA current-induced seizure at 30 mg/kg, po measured after 15 mins by maximal electroshock seizure test; format: functional, organism-based; outline: as §1
[6] = Neurotoxicity in Sprague-Dawley rat at 30 mg/kg, po measured after 1 hr by rotarod test; format: toxicity, organism-based; settings: in vivo
Outline: (§4)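 Rats given one oral dose of 30 mg/kg and tested on the rotarod at 0.25, 0.5, 1, 2, 4 and 6 h.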

Rattus norvegicus [7] = assay: Anticonvulsant activity in Sprague-Dawley rat assessed as protection against 150 mA current-induced seizure at 30 mg/kg, po measured after 1 hr by maximal electroshock seizure test; format: functional, organism-based; outline: as §1
Mus musculus [8] = assay: Anticonvulsant activity in CD1 mouse assessed as protection against subcutaneous pentylenetetrazole-induced seizures at 300 mg/kg, ip and measured after 4 hrs; format: functional, organism-based; outline: as §2
[9] = Neurotoxicity in Sprague-Dawley rat at 30 mg/kg, po measured after 2 hr by rotarod test; format: toxicity, organism-based; settings: in vivo; outline: as §4
[10] = Neurotoxicity in CD1 mouse at 300 mg/kg, ip and measured after 4 hrs hrs by rotarod test; format: toxicity, organism-based; settings: in vivo; outline: as §3
Mus musculus [11] = assay: Anticonvulsant activity in CD1 mouse assessed as protection against subcutaneous pentylenetetrazole-induced seizures at 300 mg/kg, ip and measured after 0.5 hrs; format: functional, organism-based; outline: as §2
[12] = Neurotoxicity in Sprague-Dawley rat at 30 mg/kg, po measured after 30 mins by rotarod test; format: toxicity, organism-based; settings: in vivo, 0.5 h; outline: as §4
[13] = Neurotoxicity in Sprague-Dawley rat at 30 mg/kg, po measured after 4 hr by rotarod test; format: toxicity, organism-based; settings: in vivo; outline: as §4
[14] = Neurotoxicity in Sprague-Dawley rat at 30 mg/kg, po measured after 15 mins by rotarod test; format: toxicity, organism-based; settings: in vivo, 0.25 h; outline: as §4
Mus musculus [15] = assay: Anticonvulsant activity in ip dosed CD1 mouse assessed as protection against 50 mA current-induced seizure and measured after 0.5 hrs by maximal electroshock seizure test; format: functional; settings: read-out: MED; outline: as §2
[16] = Neurotoxicity in ip dosed CD1 mouse and measured after 4 hrs by rotarod test; format: toxicity, organism-based; settings: in vivo; outline: as §3
Mus musculus [17] = assay: Anticonvulsant activity in ip dosed CD1 mouse assessed as protection against subcutaneous pentylenetetrazole-induced seizures and measured after 4 hrs; format: functional; settings: CD1, 4 h, read-out: MED; outline: as §2
[18] = Neurotoxicity in ip dosed CD1 mouse and measured after 0.5 hrs by rotarod test; format: toxicity, organism-based; settings: in vivo; outline: as §3
Rattus norvegicus [19] = assay: Anticonvulsant activity in Sprague-Dawley rat assessed as protection against 150 mA current-induced seizure at 30 mg/kg, po measured after 4 hrs by maximal electroshock seizure test; format: functional, organism-based; outline: as §1
Mus musculus [20] = assay: Anticonvulsant activity in CD1 mouse assessed as protection against 32 mA current-induced seizure at 100 mg/kg, ip measured after 2 hrs by 6 Hz psychomotor seizure test
[21] = Neurotoxicity in CD1 mouse at 100 mg/kg, ip measured after 4 hrs by rotarod test; settings: in vivo
[22] = Neurotoxicity in CD1 mouse at 100 mg/kg, ip measured after 2 hrs by rotarod test; settings: in vivo
[23] = Neurotoxicity in CD1 mouse at 100 mg/kg, ip measured after 15 mins by rotarod test; settings: in vivo, 0.25 h
[24] = Neurotoxicity in CD1 mouse at 100 mg/kg, ip measured after 1 hr by rotarod test; settings: in vivo
Mus musculus [25] = assay: Anticonvulsant activity in CD1 mouse assessed as protection against 32 mA current-induced seizure at 100 mg/kg, ip measured after 30 mins by 6 Hz psychomotor seizure test
Mus musculus [26] = assay: Anticonvulsant activity in CD1 mouse assessed as protection against 32 mA current-induced seizure at 100 mg/kg, ip measured after 15 mins by 6 Hz psychomotor seizure test
[27] = Neurotoxicity in CD1 mouse at 100 mg/kg, ip measured after 30 mins by rotarod test; settings: in vivo, 0.5 h
Rattus norvegicus [28] = assay: Anticonvulsant activity in Sprague-Dawley rat assessed as protection against 150 mA current-induced seizure at 30 mg/kg, po measured after 30 mins by maximal electroshock seizure test; format: functional, organism-based; outline: as §1
Mus musculus [29] = assay: Anticonvulsant activity in CD1 mouse assessed as protection against 50 mA current-induced seizure at 300 mg/kg, ip and measured after 4 hrs by maximal electroshock seizure test; format: functional, organism-based; outline: as §2

O=C1NC(c2ccccc2)(c2ccccc2)C(=O)N1CN1CCN(c2ccc(F)cc2)CC1
100 mg/kg: minimal effective dose (Mus musculus [3])
Non-Toxic: Activity [4] | Activity [6] | Activity [9] | Activity [10] | Activity [12] | Activity [13] | Activity [14]
inactive: Activity (Rattus norvegicus [1]) | Activity (Mus musculus [2]) | Activity (Rattus norvegicus [5]) | Activity (Rattus norvegicus [7]) | Activity (Mus musculus [8]) | MED (Mus musculus [11])

O=C1NC(c2ccccc2)(c2ccccc2)C(=O)N1CN1CCN(c2ccccc2)CC1
300 mg/kg: minimal effective dose (Mus musculus [15])
Non-Toxic: Activity [4] | Activity [6] | Activity [9] | Activity [10] | Activity [12] | Activity [13] | Activity [14]
inactive: Activity (Mus musculus [8]) | MED (Mus musculus [11])
100 mg/kg: minimal effective dose (Mus musculus [3])

CC(C)C1(C(C)C)NC(=O)N(CN2CCN(c3ccccc3F)CC2)C1=O
100 mg/kg: minimal effective dose (Mus musculus [17]) | minimal effective dose (Mus musculus [3]) | minimal effective dose (Mus musculus [15])
300 mg/kg: MTC [16] | minimal neurotoxic dose [18]
inactive: MED (Mus musculus [11])

O=C1NC(c2ccccc2)(c2ccccc2)C(=O)N1CN1CCN(c2cccc(C(F)(F)F)c2)CC1
100 mg/kg: minimal effective dose (Mus musculus [3])
300 mg/kg: minimal effective dose (Mus musculus [15])
inactive: Activity (Rattus norvegicus [5]) | Activity (Mus musculus [8]) | Activity (Mus musculus [25]) | MED (Mus musculus [11]) | Activity (Mus musculus [26])
active: Activity (Rattus norvegicus [1]) | Activity (Rattus norvegicus [19]) | Activity (Mus musculus [20]) | Activity (Rattus norvegicus [7])
Non-Toxic: Activity [4] | Activity [6] | Activity [21] | Activity [22] | Activity [23] | Activity [9] | Activity [10] | Activity [24] | Activity [12] | Activity [13] | Activity [14] | Activity [27]

CC(C)C1(C(C)C)NC(=O)N(CN2CCN(c3ccc(F)cc3)CC2)C1=O
inactive: Activity (Mus musculus [2]) | Activity (Mus musculus [8]) | MED (Mus musculus [11])
100 mg/kg: minimal effective dose (Mus musculus [3])
300 mg/kg: MTC [16] | minimal neurotoxic dose [18]

CC(C)C1(C(C)C)NC(=O)N(CN2CCN(c3cccc(Cl)c3)CC2)C1=O
Non-Toxic: Activity [4] | Activity [6] | Activity [9] | Activity [10] | Activity [12] | Activity [13] | Activity [14]
inactive: Activity (Rattus norvegicus [5]) | Activity (Rattus norvegicus [7]) | Activity (Mus musculus [8]) | MED (Mus musculus [11]) | Activity (Rattus norvegicus [28])
100 mg/kg: minimal effective dose (Mus musculus [3]) | minimal effective dose (Mus musculus [15])

CC(C)C1(C(C)C)NC(=O)N(CN2CCN(C)CC2)C1=O
300 mg/kg: minimal neurotoxic dose [18] | minimal effective dose (Mus musculus [15])
inactive: Activity (Mus musculus [8]) | Activity (Mus musculus [29]) | MED (Mus musculus [11])
Non-Toxic: Activity [10]

CC(C)C1(C(C)C)NC(=O)N(CN2CCN(c3cccc(C(F)(F)F)c3)CC2)C1=O
100 mg/kg: minimal effective dose (Mus musculus [3])
Non-Toxic: Activity [4] | Activity [6] | Activity [21] | Activity [22] | Activity [23] | Activity [9] | Activity [10] | Activity [24] | Activity [12] | Activity [13] | Activity [14] | Activity [27]
inactive: Activity (Mus musculus [2]) | Activity (Rattus norvegicus [5]) | Activity (Mus musculus [8]) | MED (Mus musculus [11]) | Activity (Mus musculus [26])

O=C1NC(c2ccccc2)(c2ccccc2)C(=O)N1CN1CCN(c2ccccc2F)CC1
inactive: Activity (Mus musculus [2]) | Activity (Rattus norvegicus [5]) | Activity (Mus musculus [8]) | MED (Mus musculus [11])
30 mg/kg: minimal effective dose (Mus musculus [3])
active: Activity (Mus musculus [20])
Non-Toxic: Activity [4] | Activity [6] | Activity [21] | Activity [22] | Activity [23] | Activity [9] | Activity [10] | Activity [24] | Activity [12] | Activity [13] | Activity [14] | Activity [27]

O=C1NC(c2ccccc2)(c2ccccc2)C(=O)N1CN1CCN(Cc2ccccc2)CC1
300 mg/kg: minimal effective dose (Mus musculus [15])
Non-Toxic: Activity [4] | Activity [6] | Activity [9] | Activity [10] | Activity [12] | Activity [13] | Activity [14]
100 mg/kg: minimal effective dose (Mus musculus [3])
inactive: Activity (Rattus norvegicus [1]) | Activity (Rattus norvegicus [7]) | Activity (Mus musculus [8]) | MED (Mus musculus [11])

O=C1NC(c2ccccc2)(c2ccccc2)C(=O)N1CN1CCN(c2cccc(Cl)c2)CC1
100 mg/kg: minimal effective dose (Mus musculus [3])
inactive: Activity (Mus musculus [2]) | Activity (Mus musculus [8]) | MED (Mus musculus [11]) | Activity (Rattus norvegicus [28])
Non-Toxic: Activity [4] | Activity [6] | Activity [9] | Activity [10] | Activity [12] | Activity [13] | Activity [14]

CC(C)C1(C(C)C)NC(=O)N(CN2CCN(Cc3ccccc3)CC2)C1=O
inactive: Activity (Mus musculus [2]) | Activity (Mus musculus [8]) | Activity (Mus musculus [29]) | MED (Mus musculus [11])
300 mg/kg: minimal neurotoxic dose [18]
Non-Toxic: Activity [10]
